Laboratory results taken from ChEMBL document CHEMBL3608279, “Discovery and Characterization of a Water-Soluble Prodrug of a Dual Inhibitor of Bacterial DNA Gyrase and Topoisomerase IV” (ACS Med Chem Lett, 2015).
pKi: −log10 of the molar value. Converted amounts (≈) assume the structure as drawn.

What was measured:
[1] = (§1) Apparent permeability across basolateral to apical side in MDCK cells; format: ADME, cell-based, Canis lupus familiaris; conditions: dog
In short: (§2)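 Papp measured in wild-type MDCK cells in both apical-to-basolateral and basolateral-to-apical directions; values expressed in units of 1 × 10–6 cm/sec.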

[2] = molecular target: DNA gyrase (Staphylococcus aureus, UniProt P0A0K8+P20831); test: Inhibition of Staphylococcus aureus DNA gyrase; format: protein-complex assay
[3] = tested on: Plasma; test: Drug uptake in dog plasma at 1 mg/kg, iv measured at 4 hrs by LC-MS/MS analysis; format: ADME, organism-based, Canis lupus familiaris; conditions: in vivo
In short: (§3)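 Single IV dose, 1 mg/kg nominal, given to rat, dog and monkey. Plasma sampled over time for both prodrug and parent, with the parent exposure expressed as AUC. Dosing the parent itself IV at the same nominal dose served as the comparator.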

[4] = tested on: Streptococcus pneumoniae; test: Antibacterial activity against Streptococcus pneumoniae ATCC 10015; format: functional
[5] = (§4) Apparent permeability across apical to basolateral side in MDCK cells; format: ADME, cell-based, Canis lupus familiaris; conditions: dog; in short: as §2
[6] = tested on: Enterococcus faecalis; test: Antibacterial activity against Enterococcus faecalis ATCC 29212; format: functional
[7] = tested on: Plasma; test: Drug uptake in rat plasma at 3 mg/kg, po by LC-MS/MS analysis; format: ADME, organism-based; conditions: in vivo
In short: (§5)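 Prodrug given orally to rat and dog at 3 mg/kg and to monkey at 30 mg/kg. Plasma parent exposure measured, with oral dosing of the parent at the same nominal dose as comparator.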

[8] = tested on: Staphylococcus aureus; test: Antibacterial activity against methicillin/levofloxacin-resistant Staphylococcus aureus 156 in po dosed neutropenic CD1 mouse pneumonia model assessed as decrease in bacterial burden in lung administered as bid measured after 24 hrs; format: functional; conditions: for MIC: Staphylococcus aureus, 156, Lung
In short: (§6)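 Neutropenic female CD-1 mice, 6 per group, infected in the lung with the MRSA isolate. Oral dosing began 3 h after challenge at 7.5, 15 and 30 mg/kg BID. Lungs were taken after 24 h of treatment and bacterial burden counted as CFU. Early-control and vehicle-treated groups served as reference. The levofloxacin comparator was given TID subcutaneously.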

[9] = tested on: Enterococcus faecium; test: Antibacterial activity against Enterococcus faecium ATCC 49624; format: functional
[10] = molecular target: Topoisomerase IV (Staphylococcus aureus, UniProt P0C1S7+P0C1U9); test: Inhibition of Staphylococcus aureus DNA topoisomerase 4; format: protein-complex assay
[11] = tested on: Plasma; test: Drug uptake in monkey plasma at 1 mg/kg, iv measured at 4 hrs by LC-MS/MS analysis; format: ADME, organism-based, Macaca mulatta; conditions: rhesus monkey, in vivo; in short: as §3
[12] = tested on: Staphylococcus aureus; test: Antibacterial activity against methicillin-resistant Staphylococcus aureus 509 in po dosed neutropenic CD1 mouse pneumonia model assessed as decrease in bacterial burden in lung administered as bid measured after 24 hrs; format: functional; conditions: for MIC: Staphylococcus aureus, 509, Lung; in short: as §6
[13] = tested on: Plasma; test: Drug uptake in rat plasma at 1 mg/kg, iv measured at 4 hrs by LC-MS/MS analysis; format: ADME, organism-based; conditions: in vivo; in short: as §3
[14] = tested on: Plasma; test: Drug uptake in dog plasma at 3 mg/kg, po by LC-MS/MS analysis; format: ADME, organism-based, Canis lupus familiaris; conditions: in vivo; in short: as §5
[15] = tested on: Plasma; test: Drug uptake in monkey plasma at 30 mg/kg, po by LC-MS/MS analysis; format: ADME, organism-based, Macaca mulatta; conditions: rhesus monkey, in vivo; in short: as §5
[16] = tested on: Staphylococcus aureus; test: Antibacterial activity against Staphylococcus aureus ATCC 29213; format: functional
[17] = tested on: MDCK; test: as §1; format: ADME, cell-based, Canis lupus familiaris; conditions: dog; in short: as §2
[18] = tested on: Plasma; test: Prodrug conversion in monkey plasma assessed as formation of 1-ethyl-3-[6-fluoro-5-[2-(1-hydroxy-1-methyl-ethyl)pyrimidin-5-yl]-7-[(2R)-tetrahydrofuran-2-yl]-1H-benzimidazol-2-yl]urea at 1 mg/kg, iv measured at 4 hrs by LC-MS/MS analysis; format: ADME, organism-based, Macaca mulatta; conditions: rhesus monkey, in vivo; in short: as §3
[19] = tested on: MDCK; test: as §4; format: ADME, cell-based, Canis lupus familiaris; conditions: dog; in short: as §2
[20] = tested on: Liver; test: Prodrug conversion in dog liver S9 fractions assessed as formation of 1-ethyl-3-[6-fluoro-5-[2-(1-hydroxy-1-methyl-ethyl)pyrimidin-5-yl]-7-[(2R)-tetrahydrofuran-2-yl]-1H-benzimidazol-2-yl]urea by Michaelis-Menten plot analysis; format: ADME, subcellular, Canis lupus familiaris, Liver S9 fraction
In short: (§7)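 Prodrug incubated across 1 to 1000 μM in liver and intestinal S9 fractions from rat, dog, monkey and human. Formation of the parent compound was followed to characterize conversion kinetics.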

[21] = tested on: Plasma; test: Prodrug conversion in monkey plasma assessed as formation of 1-ethyl-3-[6-fluoro-5-[2-(1-hydroxy-1-methyl-ethyl)pyrimidin-5-yl]-7-[(2R)-tetrahydrofuran-2-yl]-1H-benzimidazol-2-yl]urea at 30 mg/kg, po by LC-MS/MS analysis; format: ADME, organism-based, Macaca mulatta; conditions: rhesus monkey, in vivo; in short: as §5
[22] = tested on: Plasma; test: Prodrug conversion in dog plasma assessed as formation of 1-ethyl-3-[6-fluoro-5-[2-(1-hydroxy-1-methyl-ethyl)pyrimidin-5-yl]-7-[(2R)-tetrahydrofuran-2-yl]-1H-benzimidazol-2-yl]urea at 3 mg/kg, po by LC-MS/MS analysis; format: ADME, organism-based, Canis lupus familiaris; conditions: in vivo; in short: as §5
[23] = tested on: Staphylococcus aureus; test: Antibacterial activity against methicillin-resistant Staphylococcus aureus 509 in neutropenic CD1 mouse pneumonia model assessed as decrease in bacterial burden in lung at 30 mg/kg, po bid measured after 24 hrs; format: functional; in short: as §6
[24] = tested on: Liver; test: Prodrug conversion in rat liver S9 fractions assessed as formation of 1-ethyl-3-[6-fluoro-5-[2-(1-hydroxy-1-methyl-ethyl)pyrimidin-5-yl]-7-[(2R)-tetrahydrofuran-2-yl]-1H-benzimidazol-2-yl]urea by Michaelis-Menten plot analysis; format: ADME, subcellular, Liver S9 fraction; in short: as §7
[25] = tested on: Plasma; test: Prodrug conversion in dog plasma assessed as formation of 1-ethyl-3-[6-fluoro-5-[2-(1-hydroxy-1-methyl-ethyl)pyrimidin-5-yl]-7-[(2R)-tetrahydrofuran-2-yl]-1H-benzimidazol-2-yl]urea at 1 mg/kg, iv measured at 4 hrs by LC-MS/MS analysis; format: ADME, organism-based, Canis lupus familiaris; conditions: in vivo; in short: as §3
[26] = tested on: Plasma; test: Prodrug conversion in rat plasma assessed as formation of 1-ethyl-3-[6-fluoro-5-[2-(1-hydroxy-1-methyl-ethyl)pyrimidin-5-yl]-7-[(2R)-tetrahydrofuran-2-yl]-1H-benzimidazol-2-yl]urea at 1 mg/kg, iv measured at 4 hrs by LC-MS/MS analysis; format: ADME, organism-based; conditions: in vivo; in short: as §3
[27] = Prodrug conversion in monkey liver S9 fractions assessed as formation of 1-ethyl-3-[6-fluoro-5-[2-(1-hydroxy-1-methyl-ethyl)pyrimidin-5-yl]-7-[(2R)-tetrahydrofuran-2-yl]-1H-benzimidazol-2-yl]urea by Michaelis-Menten plot analysis; format: ADME, subcellular, Macaca mulatta, Liver S9 fraction; conditions: rhesus monkey; in short: as §7
[28] = tested on: Plasma; test: Prodrug conversion in rat plasma assessed as formation of 1-ethyl-3-[6-fluoro-5-[2-(1-hydroxy-1-methyl-ethyl)pyrimidin-5-yl]-7-[(2R)-tetrahydrofuran-2-yl]-1H-benzimidazol-2-yl]urea at 3 mg/kg, po by LC-MS/MS analysis; format: ADME, organism-based; conditions: in vivo; in short: as §5
[29] = tested on: Intestine; test: Prodrug conversion in rat intestine S9 fractions assessed as formation of 1-ethyl-3-[6-fluoro-5-[2-(1-hydroxy-1-methyl-ethyl)pyrimidin-5-yl]-7-[(2R)-tetrahydrofuran-2-yl]-1H-benzimidazol-2-yl]urea by Michaelis-Menten plot analysis; format: ADME, tissue-based; in short: as §7
[30] = Prodrug conversion in dog intestine S9 fractions assessed as formation of 1-ethyl-3-[6-fluoro-5-[2-(1-hydroxy-1-methyl-ethyl)pyrimidin-5-yl]-7-[(2R)-tetrahydrofuran-2-yl]-1H-benzimidazol-2-yl]urea by Michaelis-Menten plot analysis; format: ADME, tissue-based, Canis lupus familiaris; in short: as §7
[31] = Aqueous solubility of the compound at pH 7; format: physicochemical; conditions: buffer
[32] = Prodrug conversion in human intestine S9 fractions assessed as formation of 1-ethyl-3-[6-fluoro-5-[2-(1-hydroxy-1-methyl-ethyl)pyrimidin-5-yl]-7-[(2R)-tetrahydrofuran-2-yl]-1H-benzimidazol-2-yl]urea by Michaelis-Menten plot analysis; format: ADME, tissue-based; in short: as §7
[33] = tested on: Staphylococcus aureus; test: Antibacterial activity against methicillin/levofloxacin-resistant Staphylococcus aureus 156 in neutropenic CD1 mouse pneumonia model assessed as decrease in bacterial burden in lung at 30 mg/kg, po bid measured after 24 hrs; format: functional; in short: as §6
[34] = tested on: Liver; test: Prodrug conversion in human liver S9 fractions assessed as formation of 1-ethyl-3-[6-fluoro-5-[2-(1-hydroxy-1-methyl-ethyl)pyrimidin-5-yl]-7-[(2R)-tetrahydrofuran-2-yl]-1H-benzimidazol-2-yl]urea by Michaelis-Menten plot analysis; format: ADME, subcellular, Liver S9 fraction; in short: as §7
[35] = Prodrug conversion in monkey intestine S9 fractions assessed as formation of 1-ethyl-3-[6-fluoro-5-[2-(1-hydroxy-1-methyl-ethyl)pyrimidin-5-yl]-7-[(2R)-tetrahydrofuran-2-yl]-1H-benzimidazol-2-yl]urea by Michaelis-Menten plot analysis; format: ADME, tissue-based, Macaca mulatta; conditions: rhesus monkey; in short: as §7

DNA gyrase, sequence (P0A0K8 whole entry): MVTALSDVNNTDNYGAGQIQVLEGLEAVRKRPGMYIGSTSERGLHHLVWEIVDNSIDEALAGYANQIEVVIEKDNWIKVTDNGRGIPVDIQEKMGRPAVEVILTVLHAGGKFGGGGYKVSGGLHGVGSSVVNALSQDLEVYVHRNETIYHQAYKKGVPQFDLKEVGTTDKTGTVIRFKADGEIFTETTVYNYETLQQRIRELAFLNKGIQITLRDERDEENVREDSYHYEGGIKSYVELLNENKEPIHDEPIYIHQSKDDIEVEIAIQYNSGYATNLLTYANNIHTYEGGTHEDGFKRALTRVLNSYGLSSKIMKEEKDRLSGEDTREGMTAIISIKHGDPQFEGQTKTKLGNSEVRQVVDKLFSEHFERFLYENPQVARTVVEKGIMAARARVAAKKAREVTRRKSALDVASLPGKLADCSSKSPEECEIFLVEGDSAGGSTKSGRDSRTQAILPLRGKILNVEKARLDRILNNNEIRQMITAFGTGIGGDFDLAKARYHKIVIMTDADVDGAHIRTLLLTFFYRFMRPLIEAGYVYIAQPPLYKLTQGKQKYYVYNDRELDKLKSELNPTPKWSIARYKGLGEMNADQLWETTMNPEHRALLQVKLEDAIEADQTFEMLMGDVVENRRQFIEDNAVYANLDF
DNA gyrase, sequence (P20831 whole entry): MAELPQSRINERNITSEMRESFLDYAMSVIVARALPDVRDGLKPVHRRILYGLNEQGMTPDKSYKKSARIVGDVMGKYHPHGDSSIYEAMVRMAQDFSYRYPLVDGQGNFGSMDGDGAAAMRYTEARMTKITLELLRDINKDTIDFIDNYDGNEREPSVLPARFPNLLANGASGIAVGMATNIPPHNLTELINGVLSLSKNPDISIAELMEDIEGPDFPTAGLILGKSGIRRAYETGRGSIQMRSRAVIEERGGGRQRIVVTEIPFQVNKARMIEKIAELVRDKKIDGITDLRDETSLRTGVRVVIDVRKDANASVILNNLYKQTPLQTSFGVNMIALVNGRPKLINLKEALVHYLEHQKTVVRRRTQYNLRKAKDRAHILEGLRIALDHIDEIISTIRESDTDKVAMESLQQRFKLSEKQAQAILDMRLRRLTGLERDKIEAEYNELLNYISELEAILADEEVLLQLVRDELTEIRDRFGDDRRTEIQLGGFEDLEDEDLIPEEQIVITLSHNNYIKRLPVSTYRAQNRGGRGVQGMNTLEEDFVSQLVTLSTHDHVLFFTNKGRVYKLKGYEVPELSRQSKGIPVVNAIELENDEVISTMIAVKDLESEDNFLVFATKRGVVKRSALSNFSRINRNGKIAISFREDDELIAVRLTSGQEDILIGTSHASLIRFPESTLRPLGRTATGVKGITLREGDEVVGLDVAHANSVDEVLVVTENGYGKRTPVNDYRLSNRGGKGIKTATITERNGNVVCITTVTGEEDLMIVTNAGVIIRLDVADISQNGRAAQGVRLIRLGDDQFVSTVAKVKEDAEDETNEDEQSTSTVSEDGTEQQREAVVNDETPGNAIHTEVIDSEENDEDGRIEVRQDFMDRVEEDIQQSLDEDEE
Topoisomerase IV, sequence (P0C1U9 whole entry): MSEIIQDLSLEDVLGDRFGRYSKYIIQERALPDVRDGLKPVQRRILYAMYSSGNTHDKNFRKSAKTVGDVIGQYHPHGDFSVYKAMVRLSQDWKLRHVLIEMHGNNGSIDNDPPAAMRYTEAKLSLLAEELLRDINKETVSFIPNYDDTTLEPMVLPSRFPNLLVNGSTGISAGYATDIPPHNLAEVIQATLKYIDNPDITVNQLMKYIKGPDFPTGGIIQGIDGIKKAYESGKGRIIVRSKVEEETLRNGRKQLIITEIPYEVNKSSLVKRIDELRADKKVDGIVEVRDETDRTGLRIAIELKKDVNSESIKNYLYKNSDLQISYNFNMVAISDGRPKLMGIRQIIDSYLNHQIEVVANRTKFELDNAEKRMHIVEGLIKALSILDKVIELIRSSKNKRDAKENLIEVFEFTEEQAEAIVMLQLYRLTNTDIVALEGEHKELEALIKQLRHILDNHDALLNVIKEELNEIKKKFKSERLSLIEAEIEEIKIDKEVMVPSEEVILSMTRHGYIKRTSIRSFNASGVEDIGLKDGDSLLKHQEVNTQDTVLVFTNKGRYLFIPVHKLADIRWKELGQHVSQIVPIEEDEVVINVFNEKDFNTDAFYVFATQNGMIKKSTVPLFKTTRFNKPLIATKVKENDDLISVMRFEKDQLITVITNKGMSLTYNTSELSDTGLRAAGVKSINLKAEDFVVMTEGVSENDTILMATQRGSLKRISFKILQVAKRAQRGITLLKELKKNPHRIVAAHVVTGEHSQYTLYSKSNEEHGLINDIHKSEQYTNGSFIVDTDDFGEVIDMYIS
Topoisomerase IV, sequence (P0C1S7 whole entry): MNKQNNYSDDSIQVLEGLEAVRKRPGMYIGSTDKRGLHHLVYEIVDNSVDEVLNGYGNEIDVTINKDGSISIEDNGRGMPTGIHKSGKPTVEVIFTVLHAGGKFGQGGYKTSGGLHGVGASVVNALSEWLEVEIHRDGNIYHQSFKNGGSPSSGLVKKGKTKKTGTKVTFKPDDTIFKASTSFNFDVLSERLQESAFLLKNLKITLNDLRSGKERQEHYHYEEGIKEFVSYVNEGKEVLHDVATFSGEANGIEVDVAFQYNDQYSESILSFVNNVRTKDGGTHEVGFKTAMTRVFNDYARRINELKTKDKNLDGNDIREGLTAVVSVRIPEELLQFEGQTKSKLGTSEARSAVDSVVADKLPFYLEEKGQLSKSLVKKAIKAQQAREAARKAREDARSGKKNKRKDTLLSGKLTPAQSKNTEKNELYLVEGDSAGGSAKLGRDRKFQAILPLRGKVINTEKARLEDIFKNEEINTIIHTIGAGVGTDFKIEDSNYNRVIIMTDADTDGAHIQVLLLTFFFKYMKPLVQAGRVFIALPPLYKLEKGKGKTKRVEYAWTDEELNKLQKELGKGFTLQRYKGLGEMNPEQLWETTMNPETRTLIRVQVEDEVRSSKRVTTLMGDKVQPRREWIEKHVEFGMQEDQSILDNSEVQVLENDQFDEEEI

CCNC(=O)Nc1nc2cc(-c3cnc(C(C)(C)O)nc3)c(F)c([C@H]3CCCO3)c2[nH]1
Papp B→A [1]: 16.3 ×10⁻⁶ cm/s | pKi [2]: > 8.05 | Drug uptake [3]: Active | MIC [4]: ≤ 0.008 µg/mL | Papp A→B [5]: 9.5 ×10⁻⁶ cm/s | MIC [6]: 0.016 µg/mL (≈ 0.0373 µM) | Drug uptake [7]: Active | MIC [8]: 0.06 µg/mL (≈ 0.14 µM) | MIC [9]: 0.063 µg/mL (≈ 0.147 µM) | pKi [10]: 7.92 | Drug uptake [11]: Active | MIC [12]: 0.06 µg/mL (≈ 0.14 µM) | Drug uptake [13]: Active | Drug uptake [14]: Active | Drug uptake [15]: Active | MIC [16]: 0.016 µg/mL (≈ 0.0373 µM)

C[C@H]1COc2c(N3CCN(C)CC3)c(F)cc3c(=O)c(C(=O)O)cn1c23.C[C@H]1COc2c(N3CCN(C)CC3)c(F)cc3c(=O)c(C(=O)O)cn1c23.O [LEVOFLOXACIN]
MIC [8]: 8 µg/mL | MIC [12]: 0.25 µg/mL

CCNC(=O)Nc1nc2cc(-c3cnc(C(C)(C)OP(=O)(O)O)nc3)c(F)c([C@H]3CCCO3)c2[nH]1
Papp [17]: impermeable | Drug metabolism [18]: metabolite_detected | pKi [2]: > 8.05 | MIC [4]: 0.25 µg/mL (≈ 0.492 µM) | Papp [19]: impermeable | Km [20]: 256 µM | Vmax [20]: 19.3 pmol/min/mg | Drug metabolism [21]: metabolite_detected | Drug metabolism [22]: metabolite_detected | Activity [23]: >3 deltalog10CFU | MIC [6]: 1 µg/mL (≈ 1.97 µM) | Activity [8]: Dose-dependent effect | Km [24]: 49.8 µM | Vmax [24]: 45.5 pmol/min/mg | MIC [9]: 4 µg/mL (≈ 7.87 µM) | pKi [10]: 7.52 | Drug metabolism [25]: metabolite_detected | Drug metabolism [26]: metabolite_detected | Km [27]: 122 µM | Vmax [27]: 25.2 pmol/min/mg | Drug metabolism [28]: metabolite_detected | Km [29]: 736 µM | Vmax [29]: 958 pmol/min/mg | Km [30]: 998 µM | Vmax [30]: 1162 pmol/min/mg | Activity [12]: Dose-dependent effect | solubility [31]: 75 mg/mL (≈ 148000 µM) | Vmax [32]: > 1000 pmol/min/mg | Activity [33]: >3 deltalog10CFU | MIC [16]: 8 µg/mL (≈ 15.7 µM) | Km [34]: 137 µM | Vmax [34]: 45.8 pmol/min/mg | Km [35]: 5180 µM | Vmax [35]: 1974 pmol/min/mg
